Experimental data from different studies.
Protocols differ between the studies behind these lines.
Effect on: cell growth or viability

Compound	cell line	technique	time	IC50
Cc1ccc(S(=O)(=O)n2cc(/C=N/NC(=O)c3ccccc3C)c3ccccc32)cc1	MCF-10A	MTT	48 h	> 50 µM
COc1ccc2c(c1)/C(=N/NC(N)=S)C(=O)N2CCn1ncc2c(=O)[nH]cnc21	BALB/3T3 clone A31	SRB	72 h	77.5 µg/mL
Clc1ccc(-c2cc(CNc3cccc4cccnc34)on2)c(Cl)c1	K562	MTS	72 h	33 µM
C=CC(C)(C)c1[nH]cnc1/C=C1/NC(=O)[C@H](C(C)C)NC1=O	NCI-H446	SRB		2 µM
COc1cc([C@@H]2c3cc4c(cc3[C@@H](O[C@@H]3O[C@@H]5CO[C@@H](C)O[C@H]5[C@H](O)[C@H]3O)[C@H]3COC(=O)[C@H]23)OCO4)cc(OC)c1O	K562	MTS	72 h	0.03 µM
CC(C)(C)[C@H](NC(=O)/C=C/c1ccc(OP(=O)(O)O)cc1)C(=O)N1CCC[C@H]1C(=O)N(c1ccccc1)c1ccc(I)cc1	JHH7	CCK-8		3.07 µM
O=c1cc(OCc2cc(-c3ccccc3)no2)c2ccccc2o1	K562	MTS	72 h	> 100 µM
Cc1ccc(S(=O)(=O)n2cc(/C=N/NC(=O)Cc3ccccc3C(F)(F)F)c3ccccc32)cc1	MCF-10A	MTT	48 h	> 50 µM
CC(C)[C@@H](C)NC(=O)c1cc(-c2cc3ccccc3n2C)cc(C(=O)NCCc2ccccn2)n1	JHH7	CCK-8		25.3 µM
N#Cc1ccc(-c2cc(CNc3cccc4cccnc34)on2)cc1	K562	MTS	72 h	11.1 µM
COc1cccc2c1C(=O)c1c(O)c3c(c(O)c1C2=O)C[C@@](O)(C(=O)CO)C[C@@H]3O[C@H]1C[C@H](N)[C@H](O)[C@H](C)O1	NCI-H446		96 h	0.0365 µM
CC(=O)c1ccc2cc(S(=O)(=O)Nc3ccccc3Cl)ccc2c1	MDCK	neutral red	48 h	12.7 µM
COc1cc(C2C3=C(COC3=O)N(CCO)c3cc4c(cc32)CCC4)cc(OC)c1OC (stereo not shown)	4T1	ATP luminescence	48 h	0.85 µM
O=C1C(=O)N(CCn2ncc3c(=O)[nH]cnc32)c2ccc(F)cc21	BALB/3T3 clone A31	SRB	72 h	19.6 µg/mL
COC[C@H](NC(=O)c1ccn(S(C)(=O)=O)c1)C(=O)Nc1nc(-c2cccc(N3C[C@@H](C)O[C@@H](C)C3)n2)cs1	VCaP	ATP luminescence	7 days	0.0265 µM
Cc1ccc(S(=O)(=O)n2cc(/C=N/NC(=O)Cc3cc(F)cc(F)c3)c3ccccc32)cc1	MCF-10A	MTT	48 h	> 50 µM

Compound	cell line	technique	time	IC50
CC(C)[C@@H]1NC(=O)/C(=C/c2cnc[nH]2)NC1=O	NCI-H446	SRB		> 15 µM
Nc1ncnc2c1ncn2CCN1C(=O)C(=O)c2cc(F)ccc21	BALB/3T3 clone A31	SRB	72 h	47.2 µg/mL
CCCCC(=O)Nc1ccc(-c2ccc3ncn(CCC)c(=O)c3c2)cn1	human PBMC	CCK-8	72 h	> 10 µM
Cc1ccc(S(=O)(=O)n2cc(/C=N/NC(=O)c3ccccc3)c3ccccc32)cc1	MCF-10A	MTT	48 h	> 50 µM
CCOC(=O)c1c(C)nc2ccc(-c3ccc(F)cc3F)cc2c1O	MCF-10A	MTT	48 h	≥ 100 µM
Nc1ccn([C@@H]2O[C@H](CO)[C@@H](O)C2(F)F)c(=O)n1	4T1	MTT	48 h	3.37 µg/mL
CC(=O)c1ccc2cc(S(=O)(=O)Nc3ccc(F)cc3)ccc2c1	MDCK	neutral red	48 h	93.4 µM
Cc1ccc(S(=O)(=O)n2cc(/C=N/NC(=O)c3ccc(C(F)(F)F)cc3)c3ccccc32)cc1	MCF-10A	MTT	48 h	> 50 µM
CC(=O)c1ccc2cc(S(=O)(=O)Nc3ccccn3)ccc2c1	MDCK	neutral red	48 h	88.8 µM
Nc1nnc(-c2ccccc2O)cc1N1CC2CCC(C1)N2c1ccnc(F)c1	VCaP	ATP luminescence	7 days	> 1 µM
Cc1ccc(S(=O)(=O)n2cc(/C=N/NC(=O)c3cccnc3)c3ccccc32)cc1	MCF-10A	MTT	48 h	> 50 µM
CNC(=O)c1cc(Oc2ccc(NC(=O)Nc3ccc(Cl)c(C(F)(F)F)c3)cc2)ccn1	BALB/3T3 clone A31	SRB	72 h	0.42 µg/mL
CC(=O)c1ccc2cc(S(=O)(=O)Nc3ccccc3)ccc2c1	MDCK	neutral red	48 h	90.9 µM
Cc1ccc(S(=O)(=O)n2cc(/C=N/NC(=O)c3cc4ccccc4cc3O)c3ccccc32)cc1	MCF-10A	MTT	48 h	> 50 µM
O=C1C(=O)N(CCn2ncc3c(=O)[nH]cnc32)c2ccccc21	BALB/3T3 clone A31	SRB	72 h	23.1 µg/mL
